A selection: hits, their analogues and other compounds. The true share with any hit is near 2.7%.
Yeast growth inh: yeast BB579 growth reduction in restrictive medium | S. cerevisiae BB579 growth, OD615, 48 h | inhibition, % at 10 µM | hit rate 0.51% among 140,000 | AID 804;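 active = inhibition above a set limit, 3 SD over the mean compound inhibition, cut at about 44% in these data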
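System: Saccharomyces cerevisiae DeaD strain BB579, replicative lifespan model yeast. Buffer or medium: restrictive glucose-based CSMM-D medium. Doses: one dose, 10 µM compound with 0.25% DMSO. Timing: 4 h preincubation and 48 h exposure at 30 °C. Detection: turbidity as optical density at 615 nm. Benchmarks: amphotericin B 10 µg/mL, positive.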
Yeast lifespan up: extends the lifespan of yeast; inhibition of the nicotinamide effect, % at 10 µM; S. cerevisiae growth with nicotinamide, OD615; deaD strain in restrictive glucose medium; hit rate 0.68% among 130,000; AID 775;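 active = inhibition above a set limit, placed 3 SD over the median of all compounds, cut at about 26% in these data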;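 also: 0% = nicotinamide-treated wells and 100% = cells grown without nicotinamide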
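assay system = DeaD-strain S. cerevisiae | buffer or medium = restrictive glucose medium | reagent = 1.5 mM nicotinamide | compound = 10 µM single point, 0.25% DMSO | incubation = 48 h compound exposure at 30 °C, humidified | signal = OD615 measurement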
sdo1 growth: compounds rescuing growth of sdo1-depleted yeast, bone marrow failure model | S. cerevisiae sdo1-depleted JHY4D growth rescue, OD600 30 h; active compounds read high; pdr5 snq2 efflux-pump mutant strain | z-score at 10 µM | hit rate 0.21% among 140,000;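 active = z-score above 3 at both the 24 hr and the 30 hr optical density reads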;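 also: z-score against mean and SD of all compound wells on the same plate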
RAM network inh: blocks the yeast RAM network; S. cerevisiae dse1pr::URA3 reporter, 5-FOA growth OD615, 2 d; analog-sensitive cbk1-as2 kinase mutant strain; inhibition, % at 50 µM; hit rate 1.8% among 190,000;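 active = inhibition above a set limit, 3 SD over mean compound inhibition, cut at about 8.4% in these data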;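 also: 0% = DMSO-only wells with no growth and 100% = 10 µM 1-NA-PP1 full growth; inhibition rescues growth on 5-FOA so higher OD means more RAM inhibition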
SDO1 rescue DR: confirmation of growth rescue in SDO1-depleted yeast, bone marrow failure | shares compounds with sdo1 growth | S. cerevisiae JHY4D (SDO1-depleted) growth rescue, OD600, 30 h; active compounds read high; efflux-deficient strain, SNQ2 and PDR5 mutated | OD recovery (test concentration not listed) | hit rate 44% among 440 | AID 949;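 active = yeast growth recovered at 30 hours, either rising with dose fitted slope above 0.001 or with average optical density gain above 0.07, some results past the limit were not filed as active; inactive = growth falling with dose or no effect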;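 also: gain in OD600 from 0 h to 30 h averaged across all seven doses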
RAM 5-FOA: restores 5-FOA growth of efflux-deficient yeast. 1,200 tested, under 10 active. shares compounds with RAM network inh. AID 1305. max inhibition, %. S. cerevisiae efflux-deficient reporter strain, 5-FOA growth OD615, 2 days; call rule not given here;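 also: plate controls were vehicle for no effect and reference inhibitor for full effect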
Numbers without * were called inactive; · = not tested or not shown.

SMILES	Yeast growth inh	Yeast lifespan up	sdo1 growth	RAM network inh	RAM 5-FOA	others
O=C(O)CCCc1ccc(N(CCCl)CCCl)cc1	-23	27*	-0.09	9.8*	·
CP(=O)(O)CCCN	-14	-2	0.06	0	·
Cn1c(=O)cc(OCC(=O)N2CCC3(CC2)OCCO3)c2ccccc21	-39	-12	0.93	0	·
COc1cccc(NP(=O)(Oc2ccccc2Cl)Oc2ccccc2Cl)c1	-28	11	-0.59	13*	2
O=C1CCN(C(=O)C(Cl)Cl)N1	·	·	·	1	·
COc1ccc(C)cc1NC(=O)c1c(C)nn(Cc2ccccc2)c1Cl	-46	-5	-1.3	13*	3
CC12CC(c3ccccc3O1)C(C(=O)OCc1ccccc1)C(=O)N2 (configuration not stated)	-3	·	-0.06	3	·
Cn1c(=O)cc(SCC(=O)N2CCC3(CC2)OCCO3)c2ccccc21	4	-2	3.4*	1	·	SDO1 rescue DR=0.071*
CCc1ccccc1N1C(=O)NC(=O)/C(=C\c2cc(C)n(C)c2C)C1=O	-10	0	1.2	4	·
O=C(Nc1cccc(C(F)(F)F)c1)c1cccn(Cc2ccc3c(c2)OC(F)(F)O3)c1=O	-72	-13	-1.2	14*	3
O=C1CN=C(c2ccc(Br)cc2)c2c(sc3c2CCCC3)N1CCN1CCCCC1	·	·	·	0	·
O=C(c1ccco1)c1cn(Cc2ccccc2)c2ccccc12	-1	-10	-2.2	6	·
COc1cccc(-n2c(=S)[nH]c3ccccc3c2=O)c1	·	·	·	1	·
CCOC(=O)Cc1csc(NC(=O)c2c(O)c3ccccc3n(CCC(C)C)c2=O)n1	·	·	·	12*	3
CC(C)Oc1cccc(NC(=O)c2cccn(Cc3ccc4c(c3)OC(F)(F)O4)c2=O)c1	-74	-4	-1.6	13*	1
CCN(CC)P(=O)(/C=C(\Cl)c1ccccc1)/C=C(\Cl)c1ccccc1	·	·	·	0	·
CN(C[C@H](Cc1ccccc1)N(C[C@H](Cc1ccccc1)N(CCC(C)(C)C)N=O)N=O)N=O	·	·	·	13*	3
CC(Cc1ccccc1)NC(=O)NC(C)Cc1ccccc1 (configuration not stated)	-11	-1	-0.48	4	·
CC(C)CCNC(=O)c1cc(C(=O)c2cc(Br)ccc2O)cn(CCC(C)C)c1=O	·	·	·	9.2*	·
CC(C(N)=O)N1CC(c2ccc(Cl)cc2)CC1=O (configuration not stated)	-71	-3	-0.56	1	·
CCOc1ccc(NC(=O)c2c(C)nn(Cc3ccccc3)c2Cl)cc1	-16	-3	-0.84	2	·
CC(C)CCN(N=O)[C@@H](Cc1ccccc1)CN(N=O)[C@@H](Cc1ccccc1)CN(C)N=O	·	·	·	20*	8
NS(=O)(=O)c1ccc(N2CCNCC2)cc1	·	·	·	1	·
Cc1oc(-c2ccccc2F)nc1CS(=O)CC(=O)N1CCC2(CC1)OCCO2 (configuration not stated)	0	-36	0.41	0	·
O=C(c1ccco1)C12CN3CN(CN(C3)C1)C2	-19	-7	-1.1	1	·
SMILES	Yeast growth inh	Yeast lifespan up	sdo1 growth	RAM network inh	RAM 5-FOA	others
Cc1cccc(NP(=O)(Oc2ccccc2F)Oc2ccccc2F)c1C	4	13	-0.13	8.7*	·
CC1=NN(c2ccccc2)C(=O)/C1=C/c1c(O)[nH]c(=O)[nH]c1=O	·	·	·	1	·
O=C(c1ccco1)c1cn(Cc2ccccc2Cl)c2ccccc12	-29	-9	-1.3	18*	4
O=C(COc1ccccc1)c1cn(Cc2ccccc2)c2ccccc12	-25	0	0.04	12*	5
CN1/C(=C\C=C2C(=O)NC(=S)NC2=O)C(C)(C)c2ccccc21	·	·	·	11*	5
Cc1c(C(c2ccc(O)cc2)c2c(O)c3ccccc3oc2=O)c(=O)n(-c2ccccc2)n1C (configuration not stated)	-28	3	3.4*	4	·	SDO1 rescue DR=0.039
OC1/C(=C/c2ccccc2C(F)(F)F)N2CCC1CC2 (configuration not stated)	·	·	·	0	·
CC1(C)OC(c2ccccc2)=C/C(=C/C=C2C(=O)NC(=S)NC2=O)O1	·	·	·	18*	6
CCC(=O)Oc1ccc(C(=O)Nc2cccc(C(=O)c3ccccc3)c2)cc1	-41	3	0.2	12*	0
CC(C)n1c(=O)c(C=Nc2cccc([N+](=O)[O-])c2)c(O)n(CCc2ccccc2)c1=O	-18	4	0.15	6	·
Cc1ccc(-n2nc(C)c(C3C(C#N)=C(N)Oc4c3c(=O)oc3ccccc43)c2Cl)cc1 (configuration not stated)	-63	-7	-0.62	7	·
O=c1c2ccc(Cl)cc2[nH]c(=S)n1-c1cccnc1	·	·	·	16*	2
CCCCN1C(=O)/C(=C\c2ccco2)C(=O)N(CCc2ccccc2)C1=O	-35	24	10*	2	·	SDO1 rescue DR=0.066
